This note sets out measurements from ChEMBL document CHEMBL1649578, “Biofilm formation and effect of caspofungin on biofilm structure of Candida species bloodstream isolates” (2009).

Assay [1] has as its system Candida parapsilosis. The experiment in a line: Antifungal activity against Candida parapsilosis isolate CP1 biofilm assessed as viable fungal count per cm2 of silicone disk at 32 ug/ml after 48 hrs […]. Format: functional. The gist of the method: (§1)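 Biofilms grown on serum-preconditioned silicone disks in RPMI 1640 for 24 h, PBS-washed, then exposed 48 h at 35°C on a rocker to caspofungin doubling dilutions spanning 0.25–128 μg/ml. Disks washed and sonicated/vortexed in PBS to release cells. Suspensions diluted in Butterfield buffer and plated on Sabouraud dextrose agar. Viable counts from three disks averaged as CFU/cm2.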

The subject of assay [2] is Candida albicans. Nature of the assay: Antifungal activity against Candida albicans isolate CA4 biofilm assessed as viable fungal count per cm2 of silicone disk at 64 ug/ml after 48 hrs […]. Format: functional. Put shortly:
as §1

Assay [3] relates to Candida albicans. The experiment in a line: Antifungal activity against Candida albicans isolate CA4 biofilm assessed as viable fungal count per cm2 of silicone disk at 32 ug/ml after 48 hrs […]. The format is functional. The gist of the method: as §1
In general terms: Formazan colour is commonly taken as a measure of viable cells.

In assay [4] the test system is Candida albicans. The experiment in a line: Antifungal activity against Candida albicans isolate CA4 biofilm assessed as viable fungal count per cm2 of silicone disk at 0.25 ug/ml after 48 hrs […]. The format is functional. Put shortly: as §1
The test system of assay [5] is Candida tropicalis. The experiment in a line: Antifungal activity against Candida tropicalis isolate CT8 biofilm assessed as change in cellular morphology at 128 ug/ml after 48 hrs by scanning electron microscopy. Format: functional, organism-based. Put shortly: (§2)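 Silicone disks preconditioned 24 h at 37°C in heat-inactivated human serum, seeded with 1 × 10^6 CFU/ml in MOPS-buffered RPMI 1640 (pH 7.0), 1.5 h attachment at 37°C with shaking, then grown 24 h. Washed biofilms exposed to 1.0, 16 or 128 μg/ml caspofungin in RPMI 1640, 48 h at 35°C on a rocker. Untreated controls in RPMI only. Fixed in 5% glutaraldehyde/cacodylate (pH 6.2), ethanol-dehydrated, HMDS air-dried, examined by SEM. Run in triplicate.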

In assay [6] the test system is Candida albicans. Nature of the assay: Antifungal activity against Candida albicans isolate CA4 biofilm assessed as appearance of collapsed blastospore at 1 ug/ml after 48 hrs by scanning electron microscopy. The format is functional, organism-based. The gist of the method: as §2
Assay [7] concerns Candida tropicalis. The experiment in a line: Antifungal activity against Candida tropicalis isolate CT8 biofilm assessed as viable fungal count per cm2 of silicone disk at 1 ug/ml after 48 hrs […]. The format is functional. Put shortly: as §1
Assay [8] has as its system Candida albicans. The experiment in a line: Ratio of SMIC for Candida albicans isolate CA4 biofilm to MIC for Candida albicans isolate CA4 planktonic cells. Format: functional.
For assay [9], the system named is Candida tropicalis. The experiment in a line: Antifungal activity against Candida tropicalis isolate CT8 biofilm assessed as appearance of collapsed cell wall at 1 ug/ml after 48 hrs by scanning electron microscopy. The format is functional, organism-based. Put shortly:
as §2

Assay [10] deals with Candida tropicalis. The experiment in a line: Antifungal activity against Candida tropicalis isolate CT8 biofilm assessed as viable fungal count per cm2 of silicone disk at 16 ug/ml after 48 hrs […]. Format: functional. The gist of the method:
as §1

Assay [11] has as its system Candida tropicalis. Nature of the assay: Ratio of SMIC for Candida tropicalis isolate CT8 biofilm to MIC for Candida tropicalis isolate CT8 planktonic cells. The format is functional.
Assay [12] deals with Candida albicans. The experiment in a line: Antifungal activity against Candida albicans isolate CA4 biofilm assessed as viable fungal count per cm2 of silicone disk at 1 ug/ml after 48 hrs […]. Format: functional. Put shortly: as §1
For assay [13], the system named is Candida parapsilosis. The experiment in a line: Antifungal activity against Candida parapsilosis isolate CP1 biofilm assessed as change in cellular morphology at 16 ug/ml after 48 hrs by scanning electron microscopy. The format is functional, organism-based. The gist of the method:
as §2

Assay [14] relates to Candida albicans. The experiment in a line: Antifungal activity against Candida albicans isolate CA4 biofilm assessed as viable fungal count per cm2 of silicone disk at 4 ug/ml after 48 hrs […]. The format is functional. Put shortly:
as §1

In assay [15] the test system is Candida parapsilosis. The experiment in a line: Antifungal activity against Candida parapsilosis isolate CP1 biofilm assessed as viable fungal count per cm2 of silicone disk at 4 ug/ml after 48 hrs […]. The format is functional. The gist of the method:
as §1

In assay [16] the test system is Candida parapsilosis. Nature of the assay: Antifungal activity against Candida parapsilosis isolate CP1 biofilm assessed as viable fungal count per cm2 of silicone disk at 64 ug/ml after 48 hrs […]. The format is functional. The gist of the method:
as §1

Assay [17] relates to Candida tropicalis. Nature of the assay: Antifungal activity against Candida tropicalis isolate CT8 biofilm assessed as viable fungal count per cm2 of silicone disk at 64 ug/ml after 48 hrs […]. The format is functional. Put shortly:
as §1

Assay [18] concerns Candida parapsilosis. The experiment in a line: Antifungal activity against Candida parapsilosis isolate CP1 biofilm assessed as change in cellular morphology at 1 ug/ml after 48 hrs by scanning electron microscopy. Format: functional, organism-based. The gist of the method: as §2
The subject of assay [19] is Candida tropicalis. Nature of the assay: Antifungal activity against Candida tropicalis isolate CT8 biofilm assessed as change in cellular morphology at 16 ug/ml after 48 hrs by scanning electron microscopy. The format is functional, organism-based. Put shortly: as §2
The test system of assay [20] is Candida albicans. Nature of the assay: Antifungal activity against Candida albicans isolate CA4 biofilm assessed as appearance of collapsed blastospore at 16 ug/ml after 48 hrs by scanning electron microscopy. The format is functional, organism-based. The gist of the method: as §2
Assay [21] deals with Candida parapsilosis. Nature of the assay: Antifungal activity against Candida parapsilosis isolate CP1 biofilm assessed as viable fungal count per cm2 of silicone disk at 0.5 ug/ml after 48 hrs […]. The format is functional. Put shortly:
as §1

Assay [22] relates to Candida parapsilosis. Nature of the assay: Antifungal activity against Candida parapsilosis isolate CP1 planktonic cells after 48 hrs by broth microdilution method. The format is functional. The settings on record: Lodderomyces parapsilosis, isolate CP1, 48 h. The gist of the method:
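Isolates grown on Sabouraud dextrose agar 24 h at 37°C. MIC is the lowest concentration giving a significant turbidity reduction versus control at 48 h.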
(Dilution methods test growth across graded concentrations, often in twofold steps.)

In assay [23] the test system is Candida parapsilosis. Nature of the assay: Antifungal activity against Candida parapsilosis isolate CP1 biofilm assessed as viable fungal count per cm2 of silicone disk at 2 ug/ml after 48 hrs […]. Format: functional. Put shortly: as §1
For assay [24], the system named is Candida albicans. The experiment in a line: Antifungal activity against Candida albicans isolate CA4 biofilm after 48 hrs by XTT assay. Format: functional. The settings on record: isolate CA4, 48 h. Put shortly:
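Biofilms of clinical bloodstream isolates grown 24 h in RPMI 1640 (MOPS, pH 7.0) on human-serum-preconditioned silicone disks, after 1.5 h attachment at 37°C from 1 × 10^6 CFU/ml. Washed disks exposed 48 h at 35°C on rocker to 10 doubling dilutions, 0.25–128 μg/ml. XTT-menadione reduction 2 h at 37°C, A490; concentration giving 50% reduction of metabolic activity vs drug-free control; triplicate.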

Converted amounts (≈) assume the structure as drawn. The source made the active and inactive calls. The calls are words filed in the database; no cut-off is given here.

As for `CC[C@H](C)C[C@H](C)CCCCCCCCC(=O)N[C@H]1C[C@@H](O)[C@@H](NCCN)NC(=O)[C@@H]2[C@@H](O)CCN2C(=O)[C@H]([C@H](O)CCN)NC(=O)[C@H]([C@H](O)[C@@H](O)c2ccc(O)cc2)NC(=O)[C@@H]2C[C@@H](O)CN2C(=O)[C@H]([C@@H](C)O)NC1=O` [CASPOFUNGIN], the log10cfu with Candida parapsilosis [1] is 4.2; in the assay with Candida albicans [2], 4.6; in the assay on Candida albicans [3], 5.6; in the assay with Candida albicans [4] it was 4.4; in the assay on Candida tropicalis [7], 5.7; with Candida tropicalis [10] it was 5.7. Also, the log10cfu in the assay on Candida albicans [12] is reported as 3.3; in the assay on Candida albicans [14] it was 5.3; in the assay on Candida parapsilosis [15], 5.1; with Candida parapsilosis [16] it was 3.6; in the assay with Candida tropicalis [17], 5; in the assay on Candida parapsilosis [21] it was 0. Besides, the log10cfu with Candida parapsilosis [23] was determined as 0. Besides, the result in the assay on Candida tropicalis [5] and in the assay with Candida parapsilosis [18] was inactive. The result in the assay on Candida albicans [6], in the assay on Candida tropicalis [9], in the assay on Candida parapsilosis [13], in the assay with Candida tropicalis [19] and in the assay with Candida albicans [20] was Active. In addition, the Ratio in the assay on Candida albicans [8] was 2; in the assay on Candida tropicalis [11] it was 16. Further, the MIC is 0.25 µg/mL (≈ 0.229 µM) against Candida parapsilosis [22] and 0.5 µg/mL (≈ 0.457 µM) against Candida albicans [24].
